From ChEMBL document CHEMBL1125111, “The synthesis and antibacterial activities of quinolones containing five- and six-membered heterocyclic substituents at the 7-position” (1990)
Values after ≈ are worked out from the molar mass of the structure shown.

Tests used:
Format in all cases: functional
Enterococcus faecium = assay: In vitro antibacterial activity against Streptococcus faecium ATCC 8043
Summary of the method: (§1)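 Agar dilution MIC: strains grown overnight in brain-heart infusion broth at 36 °C; test compound stock 2000 µg/mL serially diluted 2-fold into BHI agar for final 200 to 0.005 µg/mL; plates inoculated with about 10⁴ organisms, incubated 36 °C for 18 h. MIC (µg/mL) taken as lowest concentration giving no visible growth; ciprofloxacin run side by side as reference.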

Streptococcus agalactiae = assay: In vitro antibacterial activity against Streptococcus agalactiae CMS 508; summary of the method: as §1
Staphylococcus aureus [1] = assay: In vitro antibacterial activity against Staphylococcus aureus 45; summary of the method: as §1
Staphylococcus aureus [2] = assay: In vitro antibacterial activity against Staphylococcus aureus A5177; summary of the method: as §1
Klebsiella pneumoniae = assay: In vitro antibacterial activity against Klebsiella pneumoniae 8045; summary of the method: as §1
Streptococcus pyogenes = assay: In vitro antibacterial activity against Streptococcus pyogenes 930; summary of the method: as §1
Pseudomonas aeruginosa [3] = assay: In vitro antibacterial activity against Pseudomonas aeruginosa 5007; summary of the method: as §1
Pseudomonas aeruginosa [4] = assay: In vitro antibacterial activity against Pseudomonas aeruginosa K799/WT; summary of the method: as §1
Staphylococcus aureus [5] = assay: In vitro antibacterial activity against Staphylococcus aureus ATCC 6538P; summary of the method: as §1
Escherichia coli = assay: In vitro antibacterial activity against Escherichia coli Juhl; summary of the method: as §1
Streptococcus equinus = assay: In vitro antibacterial activity against Streptococcus bovis A5169; summary of the method: as §1
Acinetobacter = assay: In vitro antibacterial activity against Acinetobacter CMX 669; summary of the method: as §1
Klebsiella aerogenes = assay: In vitro antibacterial activity against Enterobacter aerogenes ATCC 13048; summary of the method: as §1
Staphylococcus aureus [6] = assay: In vitro antibacterial activity against Staphylococcus aureus CMX 686B; summary of the method: as §1
[7] = tested on: Staphylococcus epidermidis; assay: In vitro antibacterial activity against Staphylococcus epidermidis 3519; summary of the method: as §1

Row | SMILES | MIC (Enterococcus faecium) | MIC (Streptococcus agalactiae) | MIC (Staphylococcus aureus [1]) | MIC (Staphylococcus aureus [2]) | MIC (Klebsiella pneumoniae) | MIC (Streptococcus pyogenes) | MIC (Pseudomonas aeruginosa [3]) | MIC (Pseudomonas aeruginosa [4]) | MIC (Staphylococcus aureus [5]) | MIC (Escherichia coli) | MIC (Streptococcus equinus) | MIC (Acinetobacter) | MIC (Klebsiella aerogenes) | MIC (Staphylococcus aureus [6]) | MIC [7]
1 | CCn1cc(C(=O)O)c(=O)c2cc(F)c(C3=NCCCO3)cc21 | > 100 µg/mL | > 100 µg/mL | > 100 µg/mL | > 100 µg/mL | 25 µg/mL (≈ 78.5 µM) | > 100 µg/mL | > 100 µg/mL | > 100 µg/mL | 50 µg/mL (≈ 157 µM) | 50 µg/mL (≈ 157 µM) | > 100 µg/mL | > 100 µg/mL | > 100 µg/mL | 50 µg/mL (≈ 157 µM) | > 100 µg/mL
2 | CCn1cc(C(=O)O)c(=O)c2cc(F)c(-c3coc(N)n3)cc21 | > 100 µg/mL | 100 µg/mL (≈ 315 µM) | 50 µg/mL (≈ 158 µM) | 25 µg/mL (≈ 78.8 µM) | 25 µg/mL (≈ 78.8 µM) | 100 µg/mL (≈ 315 µM) | > 100 µg/mL | > 100 µg/mL | 12.5 µg/mL (≈ 39.4 µM) | 50 µg/mL (≈ 158 µM) | > 100 µg/mL | > 100 µg/mL | 50 µg/mL (≈ 158 µM) | 12.5 µg/mL (≈ 39.4 µM) | 50 µg/mL (≈ 158 µM)
3 | CCn1cc(C(=O)O)c(=O)c2cc(F)c(-c3coc(C)n3)cc21 | 100 µg/mL (≈ 316 µM) | 50 µg/mL (≈ 158 µM) | 3.1 µg/mL (≈ 9.8 µM) | 3.1 µg/mL (≈ 9.8 µM) | 3.1 µg/mL (≈ 9.8 µM) | 100 µg/mL (≈ 316 µM) | 50 µg/mL (≈ 158 µM) | 50 µg/mL (≈ 158 µM) | 1.56 µg/mL (≈ 4.93 µM) | 6.2 µg/mL (≈ 19.6 µM) | 100 µg/mL (≈ 316 µM) | 12.5 µg/mL (≈ 39.5 µM) | 50 µg/mL (≈ 158 µM) | 0.78 µg/mL (≈ 2.47 µM) | 3.1 µg/mL (≈ 9.8 µM)
4 | CCn1cc(C(=O)O)c(=O)c2cc(F)c(C(=O)O)cc21 | > 100 µg/mL | > 100 µg/mL | > 100 µg/mL | > 100 µg/mL | > 100 µg/mL | > 100 µg/mL | > 100 µg/mL | > 100 µg/mL | > 100 µg/mL | > 100 µg/mL | > 100 µg/mL | > 100 µg/mL | > 100 µg/mL | > 100 µg/mL | > 100 µg/mL
5 | CCn1cc(C(=O)O)c(=O)c2cc(F)c(C(=O)NCCO)cc21 | > 100 µg/mL | > 100 µg/mL | > 100 µg/mL | > 100 µg/mL | 50 µg/mL (≈ 155 µM) | > 100 µg/mL | > 100 µg/mL | > 100 µg/mL | > 100 µg/mL | 50 µg/mL (≈ 155 µM) | > 100 µg/mL | > 100 µg/mL | > 100 µg/mL | > 100 µg/mL | > 100 µg/mL
6 | CCn1cc(C(=O)O)c(=O)c2cc(F)c(C3=NCCO3)cc21 | > 100 µg/mL | > 100 µg/mL | 50 µg/mL (≈ 164 µM) | 25 µg/mL (≈ 82.2 µM) | 6.2 µg/mL (≈ 20.4 µM) | > 100 µg/mL | > 100 µg/mL | > 100 µg/mL | 25 µg/mL (≈ 82.2 µM) | 12.5 µg/mL (≈ 41.1 µM) | > 100 µg/mL | 50 µg/mL (≈ 164 µM) | 12.5 µg/mL (≈ 41.1 µM) | 12.5 µg/mL (≈ 41.1 µM) | 50 µg/mL (≈ 164 µM)
7 | CCn1cc(C(=O)O)c(=O)c2cc(F)c(-c3ccc(C)o3)cc21 | > 100 µg/mL | 50 µg/mL (≈ 159 µM) | 1.56 µg/mL (≈ 4.95 µM) | 1.56 µg/mL (≈ 4.95 µM) | 6.2 µg/mL (≈ 19.7 µM) | 50 µg/mL (≈ 159 µM) | > 100 µg/mL | > 100 µg/mL | 1.56 µg/mL (≈ 4.95 µM) | 12.5 µg/mL (≈ 39.6 µM) | > 100 µg/mL | 25 µg/mL (≈ 79.3 µM) | 12.5 µg/mL (≈ 39.6 µM) | 0.78 µg/mL (≈ 2.47 µM) | 1.56 µg/mL (≈ 4.95 µM)
8 | CCn1cc(C(=O)O)c(=O)c2cc(F)c(C3=NC(C)(C)CO3)cc21 | > 100 µg/mL | > 100 µg/mL | 100 µg/mL (≈ 301 µM) | 25 µg/mL (≈ 75.2 µM) | 100 µg/mL (≈ 301 µM) | > 100 µg/mL | > 100 µg/mL | > 100 µg/mL | 25 µg/mL (≈ 75.2 µM) | > 100 µg/mL | > 100 µg/mL | > 100 µg/mL | > 100 µg/mL | 12.5 µg/mL (≈ 37.6 µM) | 50 µg/mL (≈ 150 µM)
9 | CCn1cc(C(=O)O)c(=O)c2cc(F)c(-c3cocn3)cc21 | > 100 µg/mL | > 100 µg/mL | 25 µg/mL (≈ 82.7 µM) | 12.5 µg/mL (≈ 41.4 µM) | 6.2 µg/mL (≈ 20.5 µM) | > 100 µg/mL | > 100 µg/mL | 100 µg/mL (≈ 331 µM) | 6.2 µg/mL (≈ 20.5 µM) | 12.5 µg/mL (≈ 41.4 µM) | > 100 µg/mL | 50 µg/mL (≈ 165 µM) | 12.5 µg/mL (≈ 41.4 µM) | 6.2 µg/mL (≈ 20.5 µM) | 12.5 µg/mL (≈ 41.4 µM)
10 | CCn1cc(C(=O)O)c(=O)c2cc(F)c(-c3c[nH]cn3)cc21.Cl | > 100 µg/mL | 50 µg/mL | 50 µg/mL | 25 µg/mL | 12.5 µg/mL | 50 µg/mL | > 100 µg/mL | > 100 µg/mL | 12.5 µg/mL | 25 µg/mL | > 100 µg/mL | > 100 µg/mL | 50 µg/mL | 12.5 µg/mL | 50 µg/mL
11 | O=C(O)c1cn(C2CC2)c2cc(N3CCNCC3)c(F)cc2c1=O [CIPROFLOXACIN] | 0.39 µg/mL (≈ 1.18 µM) | 0.39 µg/mL (≈ 1.18 µM) | 1.56 µg/mL (≈ 4.71 µM) | 0.39 µg/mL (≈ 1.18 µM) | 0.02 µg/mL (≈ 0.0604 µM) | 0.39 µg/mL (≈ 1.18 µM) | 0.2 µg/mL (≈ 0.604 µM) | 0.2 µg/mL (≈ 0.604 µM) | 0.1 µg/mL (≈ 0.302 µM) |  | 1.56 µg/mL (≈ 4.71 µM) | 0.78 µg/mL (≈ 2.35 µM) | 0.05 µg/mL (≈ 0.151 µM) | 0.2 µg/mL (≈ 0.604 µM) | 0.39 µg/mL (≈ 1.18 µM)
